Compound activity from PubChem.
EBNA-1 inhibitor = blocks EBNA-1 binding to DNA | inhibition, % at 14.8 µM | EBNA-1 DNA binding, fluorescence polarization | AID 1950 | 300,000 compounds, 0.34% hits; in the data active means inhibition above about 28%
ZTA DNA inh = blocks Epstein-Barr virus ZTA, an EBNA-1 counter-screen | AID 2234 | ZTA-DNA binding, fluorescence polarization | 320,000 compounds, 0.15% hits | P03206 | inhibition, % at 11 µM; in the data active means inhibition above about 33%
Target sequence (P03206 whole entry, looked up): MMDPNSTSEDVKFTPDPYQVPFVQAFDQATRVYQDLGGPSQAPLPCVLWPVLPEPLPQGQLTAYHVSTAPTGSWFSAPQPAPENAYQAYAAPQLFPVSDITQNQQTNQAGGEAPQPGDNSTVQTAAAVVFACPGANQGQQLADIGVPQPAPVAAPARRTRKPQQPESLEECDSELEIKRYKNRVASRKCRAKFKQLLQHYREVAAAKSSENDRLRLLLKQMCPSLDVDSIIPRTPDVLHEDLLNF
Apaf1 inhib = inhibitors of human Apaf-1 apoptosome. reconstituted apoptosome caspase-3 activity, DEVD-Rh110 fluorescence. inhibition, % at 20 µM. 330,000 compounds, 0.71% hits; active means inhibition of at least 40% at 20 µM
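Assay system – apoptosome proteins · Medium – Hepes buffer, pH 7.5 · Also added – cytochrome c with DEVD-Rh110 · Timing – 30 min compound preincubation, 50 min activation, room temperature · Detection – Rh110 fluorescence, excitation 480 nm, emission 540 nm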
PREPL inhibitor = inhibits the human prolyl oligopeptidase-like enzyme | 320,000 compounds, 0.68% hits | inhibition, % at 5.96 µM | Q4J6C6 | recombinant PREPL, fluorescence polarization activity-based probe; in the data active means inhibition above about 43%
UBC13 polyUb = human UBC13 polyubiquitination inhibition; P61088; UBC13 polyubiquitin chain formation, TR-FRET; inhibition, % at 20 µM; 330,000 compounds, 0.47% hits; AID 485273; in the data active means inhibition above about 45%, passing the limit was not always enough; inconclusive means no clear call, values can overlap the other calls
Target sequence (P61088 whole entry, looked up): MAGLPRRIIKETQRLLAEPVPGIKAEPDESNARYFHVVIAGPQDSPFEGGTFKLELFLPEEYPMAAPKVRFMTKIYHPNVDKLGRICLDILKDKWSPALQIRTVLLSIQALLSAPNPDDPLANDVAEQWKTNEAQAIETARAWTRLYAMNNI
Hits are given with their value; – = inactive; ? = inconclusive; · = not tested or not shown; + = active, no number. Rows were chosen to be rich in hits. Some 1.7% of all compounds tested hit in one or more screens of this group.

SMILES	EBNA-1 inhibitor	ZTA DNA inh	Apaf1 inhib	PREPL inhibitor	UBC13 polyUb
CCN(CC)c1ccc(N=Cc2c(C)[nH]c3ccccc23)cc1	199	188	–	–	–
CCCCCCc1cc2cc(-c3nnc(-c4cc(OC)c(OC)c(OC)c4)o3)c(=O)oc2cc1O	–	–	63	–	–
Cc1[nH]n(-c2ccccc2)c(=O)c1C(c1ccc(O)c([N+](=O)[O-])c1)c1c(C)[nH]n(-c2ccccc2)c1=O	–	–	87	–	–
C#CCOCCOCCOCCNc1nc(N2CCN(C(=O)[C@H]([C@@H](C)CC)n3cc([C@@H](N)CO)nn3)CC2)nc(N2CCN(C(=O)[C@H](Cc3cc4ccccc4[nH]3)n3cc([C@@H](N)Cc4ccc(O)cc4)nn3)CC2)n1	–	–	56.6	48.8	97.6
Cc1ccccc1C(=O)Nc1ccc(-c2nc3ccc(C(=O)c4ccccc4)cc3[nH]2)cc1	–	–	–	–	–
CCN(CC(=O)Nc1ccc(NC(C)=O)cc1)C(=O)/C=C/c1cn(-c2ccccc2)nc1-c1cccs1	–	–	–	–	–
CC(C)CNC(=O)NC(=O)COC(=O)c1cc(F)cc(F)c1	87.5	–	–	–	–
O=C(NCCC1=CCCCC1)c1cc2ccccc2oc1=O	–	–	–	–	–
C=C1CC2C(=O)N(Cc3cc(OC)ccc3OC)C(C(=O)OCC)(C(=O)OCC)C1N2C(=O)OC(C)(C)C (stereo not given)	–	–	–	–	–
CCOc1cc(CNCCO)cc(Br)c1OCc1ccc(Cl)cc1Cl	–	–	–	–	56
Cc1cc2ncc(Cl)nc2cc1C	–	–	–	–	–
C#CCOCCOCCOCCNc1nc(N2CCN(C(=O)CCCCCCCCCCNC(=O)[C@H](CCCCN)n3cc(C)nn3)CC2)nc(N2CCN(C(=O)CCCCCCCCCCNC(=O)[C@H](CCCCN)n3cc(CCCC(=O)O)nn3)CC2)n1	–	–	63	–	114
CCN1CCN(S(=O)(=O)c2ccc(C(=O)Nc3sc4c(c3C(N)=O)CCN(CC)C4)cc2)CC1	–	–	–	–	–
COc1cc2c(C#N)c(N3CCOCC3)nc(N)c2c(N)n1	–	–	–	–	–
Cc1ccc(S(=O)(=O)N2CCN(C(=O)CNC(=O)c3sc4ccccc4c3Cl)CC2)cc1	–	–	–	–	–
CCn1c(CSc2nnc(-c3ccncc3)n2C)nc2cc(C(=O)O)ccc21	30	43	–	–	–
CCCCCCCCCC(=O)O	·	·	–	–	–
Cc1ccc2nc(NC(=O)c3ccc(N4C(=O)CCC4=O)cc3)sc2c1	35	–	–	–	–
CCC(C)N(C)C1CCN(C(=S)Nc2cccc(OC)c2)CC1 (stereo not given)	–	–	–	–	–
CN1C(=O)/C(=C/C=C2\SCCN2C)N(C)C1=S	·	·	–	·	–
N=C1/C(=C/c2ccc(-c3cccc(C(=O)O)c3)o2)C(=O)N=C2SC=C(c3ccccc3)N12	60	35	–	–	–
Cc1ccc2oc(-c3cccc(NC(=O)/C=C/c4cccc([N+](=O)[O-])c4)c3C)nc2c1	28	–	–	–	–
CN(C)c1ccc(N2CN=C3SCC(=O)N3C2)cc1	+	+	–	–	–
Cc1c(N=Cc2cc3c(cc2[N+](=O)[O-])OCO3)cccc1[N+](=O)[O-]	–	–	44	–	–
COC(=O)CSc1nccc(-c2ccc(F)cc2)c1C#N	–	–	–	–	–
SMILES	EBNA-1 inhibitor	ZTA DNA inh	Apaf1 inhib	PREPL inhibitor	UBC13 polyUb
COc1ccc(CN2C(=O)Cc3c2nc(N)c2c(N)nc(N4CCCCC4)c(C#N)c32)cc1	–	–	51	–	–
Cc1ccc(N(CC(=O)NC2CCCC2)C(=O)CNC(=O)c2cccs2)cc1C	–	–	–	–	–
COC(CNC(=O)c1c[nH]c2ccc(S(=O)(=O)N3CCC4(CC3)OCCO4)cc2c1=O)OC	–	–	–	–	–
CCOC(=O)c1sc(NC(=O)CCN2CC(C)OC(C)C2)c(C(=O)OCC)c1C (stereo not given)	–	–	–	–	–
CC1=NOC(=O)/C1=C\c1ccc(-c2ccc(Br)cc2C(=O)O)o1	–	–	–	–	–
O=C1C(Cl)=C(NC(=O)c2ccccc2)C(=O)C(Cl)=C1NC(=O)c1ccccc1	–	–	56	–	–
O=C(Nc1ccc(NC(=O)c2ccc(Cl)cc2Cl)cc1)c1ccc2c(c1)OCO2	–	–	–	–	–
COC(=O)c1c(-c2ccc(S(C)(=O)=O)cc2)sc2cc(OC)ccc12	·	·	–	–	?
CCOC(=O)c1c2c(n(C)c1COC)C(=O)C(=O)c1ccc(Br)cc1-2	–	–	97	–	–
Cc1[nH]n(-c2ccc(Cl)cc2)c(=O)c1C(=O)c1ccccc1	–	–	–	–	–
CCOC(=O)c1[nH]c2ccc(Br)cc2c1NC(=O)CCN1CCCC(C)C1 (stereo not given)	–	–	97	–	–
Cc1nc(NC(=O)c2c(-c3ccccc3)noc2C)sc1C(=O)N(C)C	·	·	–	·	–
COc1ccc(NC(=O)[C@@H]2[C@@H]3C(=O)N(C4CCCCC4)C(=O)[C@@H]3C3c4ccccc4C=CN32)cc1 (stereo not given in full)	–	–	51	–	–
Cc1nnc(SCC(=O)O)o1	–	–	–	–	–
O=C(O/N=C/c1ccc2c(c1)OCO2)c1ccccc1Cl	–	–	–	55	–
Nc1nc2c(s1)CCc1c-2cnn1-c1ccccc1	–	–	93	–	–
O=C(OCc1cc(Cl)ccc1OC(F)F)c1ccc([N+](=O)[O-])o1	–	–	66	–	–
CCc1ccc2nc(N(CCCN(C)C)C(=O)c3ccc(S(=O)(=O)N(C)C4CCCCC4)cc3)sc2c1	–	–	53.6	–	47.6
Cc1ccc(-c2noc(CN3CCN(C(c4ccccc4)c4ccccc4)CC3)n2)cc1	–	–	–	–	–
CCOC(=O)c1cc2c(=O)n3ccccc3nc2n(Cc2ccco2)c1=NC(=O)c1ccc(OC)cc1	–	–	–	–	–
Cc1ccc(C)c2[nH]c(=O)c(C(c3nnnn3Cc3ccccc3)N3CCc4ccccc4C3)cc12 (stereo not given)	–	–	67	–	–
COc1ccc(-n2c(N)c(C(=O)Nc3c(C)n(C)n(-c4ccccc4)c3=O)c3nc4ccccc4nc32)cc1	–	–	–	–	–
CCc1nnc(NC(=O)CCC(=O)NCC2CCCO2)s1 (stereo not given)	–	–	–	–	–
CCOc1ccc2[nH]cc(S(=O)(=O)c3ccc(C)cc3)c(=O)c2c1	–	–	–	–	–
NC1=NC(=O)/C(=C\C=C\c2ccccc2)S1	–	–	–	–	–
SMILES	EBNA-1 inhibitor	ZTA DNA inh	Apaf1 inhib	PREPL inhibitor	UBC13 polyUb
CCn1c(CSc2nnc(-c3ccoc3C)n2C)nc2cc(S(=O)(=O)N(C)C)ccc21	–	–	–	–	–
Cc1cccc(CNc2ncnc3ccc(-c4ccc5c(c4)OCCO5)cc23)c1	·	–	42	–	–
COc1cc2c(cc1OC)C(C)N(C(=O)c1cc3c(=O)oc4ccc(C)cc4c3s1)CC2 (stereo not given)	–	–	–	–	47
O=[N+]([O-])c1cccc(-c2cc3cccc[n+]3cc2-c2cccc([N+](=O)[O-])c2)c1	–	–	–	–	–
COc1ccc2oc(C(=O)OCC(=O)Nc3ccc(OC)c(S(N)(=O)=O)c3)c(C)c2c1	–	–	–	–	–
CCOC(=O)c1cc(-c2ccccc2)sc1NC(=O)COC(=O)c1cccc(S(N)(=O)=O)c1	77	–	–	–	–
Cc1cc(Nc2cccc(F)c2)nc(NCc2ccccc2)n1	–	–	–	–	–
CC[C@H](C)[C@@H](C(=O)NCCCCCCCCCCC(=O)N1CCN(C(=O)OC(C)(C)C)CC1)n1cc(CCCCN=C(NC(=O)OC(C)(C)C)NC(=O)OC(C)(C)C)nn1	–	–	56	–	71
